Source: PubChem BioAssay
Rows were chosen to be rich in hits. Some 2.1% of all compounds tested hit in one or more screens of this group.
MC4R antag cAMP: human MC4R antagonism in cAMP assay; P32245; MC4R-expressing cells, MTII-stimulated cAMP, LANCE TR-FRET; inhibition, % at 6.5 µM; hit rate 0.48% among 360,000; AID 540295;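 active means inhibition above its plate's cutoff, the mean of tested wells on that plate plus 3 SD, cut at about 29% in these data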;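 further: 0% = Melanotan II alone and 100% = Melanotan II plus saturating MCL0020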
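System: U2OS-MC4R stable cell line; Technique: Eu-cAMP/anti-cAMP TR-FRET, emission 671 nm; Repeats: single well per compound; Also added: Melanotan II; Dosing: one concentration, 6.5 µM nominal; Schedule: 30-min compound, 1-h challenge, 1-h detection, room temperature.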
MC4R ag barr: activates human MC4R beta-arrestin recruitment; P32245; U2OS MC4R beta-arrestin complementation, luminescence; percent of melanotan II response, DMSO zero; activation, % at 8.9 µM; hit rate 0.98% among 360,000;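 active means activation above a per-plate cutoff, the mean activation of sample wells on that plate plus 3 SD, cut at about 8% in these data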
SMARCA2 activ: increases SMARCA2 function in MMTV reporter cells | MG213 cells, MMTV-luciferase reporter, dexamethasone, overnight | activation, % at 9.1 µM | hit rate 1% among 370,000; in the data active means activation above about 7.8%;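 further: 0% = vehicle wells and 100% = reference activator wells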
F508del corr: correctors of CFTR F508del function in bronchial epithelial cells. CFBE cells, YFP halide quenching; stimulated with forskolin plus potentiator P3; % fluorescence drop versus neutral controls. AID 720511. hit rate 0.36% among 350,000. activity (quench increase), % at 7.58 µM;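 active means mean added fluorescence quench of at least 8% versus neutral control, with both replicates also reaching 8%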;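 further: cells transiently co-express mutant CFTR-F508del with the halide-sensitive YFP; corrector assay measuring rescue of mutant channel to the surface after 24 h compound exposure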
MC4R barr ag: human MC4R beta-arrestin agonism confirmation. activation, % at 8.9 µM. AID 602192. U2OS MC4R beta-arrestin recruitment, luminescence; scaled DMSO 0%, Melanotan II 100%. hit rate 31% among 2,400. shares compounds with MC4R ag barr;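 active means mean activation across replicates above the hit cutoff set in the earlier primary screen, cut at about 8% in these data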
MOR-DOR barr ag: counter-screen for MC4R agonists: agonists of mu-delta opioid heterodimer. shares compounds with MC4R ag barr. U2OS PathHunter beta-arrestin, beta-gal luminescence; percent of deltorphin B response, DMSO zero. activation, % at 9.2 µM. hit rate 5.8% among 2,400;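 active means mean activation across replicates exceeds the hit threshold derived in the earlier primary screen, cut at about 18% in these data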;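 further: 100% = deltorphin B at 0.9 µM final and 0% = DMSO alone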
Target sequence (P35372 whole entry, looked up): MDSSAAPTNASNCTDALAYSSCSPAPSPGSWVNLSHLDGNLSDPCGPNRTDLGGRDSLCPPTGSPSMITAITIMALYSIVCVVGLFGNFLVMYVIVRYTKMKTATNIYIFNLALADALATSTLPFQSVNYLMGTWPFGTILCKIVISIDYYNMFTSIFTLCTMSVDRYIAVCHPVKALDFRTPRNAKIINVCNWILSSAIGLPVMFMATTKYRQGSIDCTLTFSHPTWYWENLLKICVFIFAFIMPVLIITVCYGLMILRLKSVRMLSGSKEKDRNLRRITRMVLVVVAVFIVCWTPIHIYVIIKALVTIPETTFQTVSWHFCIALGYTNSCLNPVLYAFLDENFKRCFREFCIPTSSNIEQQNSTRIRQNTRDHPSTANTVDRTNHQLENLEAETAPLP
Target sequence (P41143 whole entry, looked up): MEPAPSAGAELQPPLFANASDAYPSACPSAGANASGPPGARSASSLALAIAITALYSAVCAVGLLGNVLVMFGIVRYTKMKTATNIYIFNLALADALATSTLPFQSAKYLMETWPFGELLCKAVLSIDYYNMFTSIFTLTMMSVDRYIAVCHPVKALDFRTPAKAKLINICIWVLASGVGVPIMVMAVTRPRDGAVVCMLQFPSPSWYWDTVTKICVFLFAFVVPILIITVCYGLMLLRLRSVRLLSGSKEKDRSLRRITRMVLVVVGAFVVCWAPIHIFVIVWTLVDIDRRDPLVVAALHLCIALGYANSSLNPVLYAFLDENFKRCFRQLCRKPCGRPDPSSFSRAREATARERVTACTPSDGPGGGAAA
Active calls of the source: *; nt = no result shown.

SMILES | MC4R antag cAMP | MC4R ag barr | SMARCA2 activ | F508del corr | MC4R barr ag | MOR-DOR barr ag
COc1ccc(-c2cnc3c(c2)C(=O)N([C@H](C)CO)C[C@H](C)[C@H](CN(C)C(=O)Cc2ccccn2)O3)cc1 | nt | nt | nt | 0.6 | nt | nt
O=C(Nc1nnc(CC(c2ccccc2)c2ccccc2)s1)c1ccco1 | 6.8 | 19.9* | 2.0 | nt | 1.5 | 1.9
C/C(=N/NC(=O)CNC(=O)c1ccc2c(c1)OCO2)c1ccc2c(c1)CCCC2 | 4.2 | 11.7* | 0.1 | 1.9 | 1.5 | 4.2
CN(Cc1ccccc1)C(=S)NC(=O)c1ccc(-c2ccccc2)cc1 | -3.6 | 27.5* | -1.4 | nt | -4.9 | 2.3
CC(=O)N(C)C[C@H]1Oc2ncc(C#CCc3ccccc3)cc2C(=O)N([C@@H](C)CO)C[C@@H]1C | nt | nt | nt | 0.1 | nt | nt
CCCN1C[C@H](C)[C@@H](OC)CN(C)C(=O)c2cc(NC(=O)c3cccc(OC)c3)ccc2OC[C@H]1C | nt | nt | nt | 0.5 | nt | nt
O=c1c(Cl)c(N/N=C/c2ccc(Cl)cc2)cnn1-c1ccccc1 | 2.9 | 18.4* | -0.2 | nt | 9.4* | 4.6
COc1ccc(NC(=O)c2oc3ccccc3c2C)c(OC)c1 | 2.3 | 13.7* | 1.5 | nt | 0.5 | 5.4
COC(=O)C[C@H]1CC[C@H]2[C@H](COc3ccc(NS(=O)(=O)c4ccc(F)cc4)cc3C(=O)N2C)O1 | nt | nt | nt | -3.8 | nt | nt
CNC[C@H]1Oc2ccc(NC(=O)Cc3cn(C)c4ccccc34)cc2CC(=O)N([C@H](C)CO)C[C@@H]1C | nt | nt | nt | 2.1 | nt | nt
COc1cccc(OCC(=O)NN=C2c3ccccc3-c3ccccc32)c1 | -4.3 | 64.9* | -0.3 | nt | 7.7 | 6.4
Cc1ccc(NC(=O)c2cccs2)cc1[N+](=O)[O-] | -3.3 | -2.5 | 2.0 | -0.3 | nt | nt
CC(=O)N[C@@H]1CC[C@@H](CCNC(=O)C2CCCC2)O[C@@H]1CO | nt | nt | nt | 1.1 | nt | nt
O=C(CN1CCOCC1)NCC[C@H]1CC[C@H](NS(=O)(=O)c2ccc(F)cc2)[C@@H](CO)O1 | nt | nt | nt | -2.8 | nt | nt
C[C@@H]1CN([C@H](C)CO)C(=O)c2cc(NS(=O)(=O)c3cccs3)ccc2O[C@@H]1CN(C)C(=O)Nc1ccc2c(c1)OCO2 | nt | nt | nt | -0.7 | nt | nt
CCNc1ccc(C(=O)OCC(=O)NCc2ccccc2Cl)cc1[N+](=O)[O-] | -0.1 | 16.0* | -1.7 | nt | 7.0 | 3.1
CCCOc1ccc(C(=O)Nc2nc(C)c(Cc3ccc4c(c3)OCO4)s2)cc1 | 3.0 | 47.2* | 2.5 | 4.3 | 12.7* | 4.2
O=C(NCCC1=CCCCC1)C1CCCN(S(=O)(=O)c2cccnc2)C1 (configuration not stated) | 2.5 | -1.2 | 1.4 | 2.1 | nt | nt
COc1cccc(-c2ccc(C#N)c(SCC(=O)NCCc3cccc(Cl)c3)n2)c1 | 16.1 | 13.0* | -1.9 | nt | 18.0* | 20.2*
O=C(Nc1nc2cc3c(cc2s1)OCO3)c1ccc(N2C(=O)CCC2=O)cc1 | 14.9 | 11.9* | -1.4 | 1.2 | -0.2 | 12.5
NC(Cc1ccc(C(F)(F)F)cc1)c1csc(NC(=O)NCCc2ccccc2)n1 (configuration not stated) | 10.4 | 14.1* | -3.8 | -2.0 | 22.1* | 18.1*
Cc1cccc(N2CCN(C3=NC(=O)C(=C4CCCCC4)S3)CC2)c1 | 2.8 | 0.4 | -3.5 | nt | nt | nt
Cc1ccc(/C(N)=N/OC(=O)c2ccco2)cc1 | 0.1 | -1.8 | 6.4 | nt | nt | nt
O=C(Nc1ccccc1)Nc1ccc2ccccc2n1 | -2.7 | 11.7* | 5.1 | -0.5 | 1.4 | 4.2
CCOc1ccc(Cn2c3ccc(OC)cc3c3nc4ccccc4nc32)cc1OC | 7.0 | 27.7* | -4.4 | nt | 25.6* | 4.3
SMILES | MC4R antag cAMP | MC4R ag barr | SMARCA2 activ | F508del corr | MC4R barr ag | MOR-DOR barr ag
COc1ccc(S(=O)(=O)Nc2ccc(-n3cnnn3)cc2)cc1Br | -8.8 | -1.7 | -1.4 | -3.5 | nt | nt
COc1ccccc1NC(=O)c1oc2ccccc2c1NC(=O)C1CC1 | 12.5 | 10.1* | 1.5 | 0.2 | 2.5 | 2.7
COc1ccc(C(=O)C[n+]2cccc3cc(C)ccc32)cc1 | -4.0 | 0.2 | -1.8 | 1.5 | nt | nt
Cn1c(CCC(=O)O)nc2cc(S(=O)(=O)N3CCCC3)ccc21 | 3.5 | 1.0 | -4.9 | 1.2 | nt | nt
O=C(CSc1ncnc2c1oc1ccccc12)c1cccs1 | 20.8 | 13.3* | 1.0 | nt | 1.3 | 5.3
CC(C)c1ccc(NC(=S)NCc2ccc3c(c2)OCO3)cc1 | 8.8 | 11.5* | 2.9 | 4.1 | 0.6 | 6.2
Cc1c(C(=O)Nc2ccc(C(F)(F)F)cc2)sc2ncn(CC(=O)N3CCN(c4ccccn4)CC3)c(=O)c12 | -4.8 | 14.3* | -0.2 | 0.1 | 5.0 | 9.2
Cc1ccc(C(C(=O)NC2CCCCC2)N(C(=O)Cc2c[nH]c3ccccc23)c2ccccc2)o1 (configuration not stated) | -6.1 | 12.3* | -1.4 | nt | 6.0 | 9.9
C[C@@H]1CN([C@@H](C)CO)C(=O)Cc2cc(NC(=O)Nc3ccc(C(F)(F)F)cc3)ccc2O[C@@H]1CN(C)CC1CCCCC1 | nt | nt | nt | 5.8 | nt | nt
Cc1noc(C)c1S(=O)(=O)Nc1ccc2c(c1)CC(=O)N([C@@H](C)CO)C[C@@H](C)[C@H](CN(C)C(=O)Nc1ccccc1)O2 | nt | nt | nt | -2.8 | nt | nt
COc1cccc(C(=O)Nc2ccc3c(c2)C(=O)N(C)[C@@H]2CC[C@@H](CC(=O)NCC(F)(F)F)O[C@H]2CO3)c1 | nt | nt | nt | -1.9 | nt | nt
COc1c(C(=O)Nc2ccc3[nH]c(=O)[nH]c3c2)cc2ccccc2c1Br | 6.8 | 12.2* | -0.6 | 3.7 | 5.1 | 16.7
Nc1nc(CCl)nc(Nc2ccccc2)n1 | 3.3 | -2.8 | 0.1 | -3.2 | nt | nt
CN1C[C@@H]2[C@H](c3ccccc31)[C@@H](CO)N2C(=O)C1CC1 | nt | nt | nt | -2.2 | nt | nt
CCCOc1ccc(F)cc1-c1cc(C(=O)Nc2cc(OC)ccc2OC)[nH]n1 | 5.0 | 16.0* | -3.1 | -0.6 | 0.8 | 11.2
Cc1ccc(S(=O)(=O)N(C)C[C@@H]2OCCCC[C@H](C)Oc3ccc(NS(=O)(=O)c4c(C)noc4C)cc3C(=O)N([C@H](C)CO)C[C@@H]2C)cc1 | nt | nt | nt | -3.5 | nt | nt
CCCCCCOc1ccc(N2C(=O)CC(S/C(N)=N/N=C(\C)c3cccs3)C2=O)cc1 (configuration not stated) | 11.6 | 21.3* | 0.0 | nt | 15.0* | 2.3
C=CCC[C@@H](Cc1ccc(F)cc1)C(=O)OC[C@@H](Cc1c[nH]c2ccccc12)NC(=O)[C@H](CC=C)CC(=O)N[C@H](CO)Cc1ccccc1 | 14.6 | 10.4* | -0.1 | -1.7 | 4.8 | 5.3
CO[C@@H]1CN(C)C(=O)c2cc(NS(=O)(=O)CC(F)(F)F)ccc2OC[C@H](C)N(C(=O)c2ccc3c(c2)OCO3)C[C@H]1C | nt | nt | nt | 1.6 | nt | nt
C=CC[C@H](CC(=O)N[C@H](CO)Cc1ccccc1)C(=O)N[C@H](COC(=O)[C@H](CC=C)CC(=O)OC(C)(C)C)Cc1c[nH]c2ccccc12 | 8.4 | 21.6* | -1.1 | 0.2 | 0.6 | 2.7
CO[C@H]1CN(C)C(=O)c2ccc(NS(C)(=O)=O)cc2OC[C@H](C)N(C(=O)CC2CC2)C[C@H]1C | nt | nt | nt | -4.1 | nt | nt
Cc1ccc(N2CCN(C3=NC(=O)/C(=C\c4cn[nH]c4-c4ccccc4)S3)CC2)cc1 | 7.6 | 18.1* | -6.1 | nt | 4.4 | 2.9
C[C@H](CO)N1C[C@H](C)[C@@H](CN(C)C(=O)Nc2ccc3c(c2)OCO3)OCCCC[C@H](C)Oc2ccc(NC(=O)Nc3ccccc3)cc2C1=O | nt | nt | nt | 0.6 | nt | nt
CC(C)(C)c1ccc(C(=O)O/N=C(\N)c2ccccc2)cc1 | 7.4 | 15.9* | -7.9 | 3.0 | 8.4* | 11.9
